An excerpt weighted towards active compounds, which were near 1.2% of everything screened.
MsrA inhibitor: bovine MsrA inhibition; purified bovine MsrA, absorbance read-out; inhibition, % at 15.5 µM; actives 0.75% (n = 360,000); AID 651718
Bfl-1 A1 inh: inhibitors of the anti-apoptotic protein A1, read as caspase activation | MEF A1-2A-BIM cells, Caspase-Glo 3/7 luminescence, 3 h; percent of clofoctol response, vehicle zero | AID 2462 | caspase activation, % (test concentration not listed) | actives 0.066% (n = 330,000);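 active means over half of replicate activation scores above 10%, or exactly half above 10 with the replicate mean above 10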
bovine MsrA act: activates bovine MsrA enzyme. activation, % at 10.6 µM. purified bovine MsrA, absorbance read-out. actives 0.3% (n = 360,000); in the data active means activation above about 7.5%
procasp7 counter: activates human procaspase-7, counter-screen for procaspase-3 activators | activation, % at 8.5 µM | AID 463210 | recombinant procaspase-7, Ac-DEVD-pNA absorbance 405 nm; D23A/D198A/D206A triple mutant, cannot self-cleave; scale: DMSO 0, 5 µM enzyme 100 | actives 0.093% (n = 330,000);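 active means percent activation above the screen-wide mean plus 3 SD, cut at about 25% in these data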
Target sequence (P55210 whole entry D23A/D198A/D206A): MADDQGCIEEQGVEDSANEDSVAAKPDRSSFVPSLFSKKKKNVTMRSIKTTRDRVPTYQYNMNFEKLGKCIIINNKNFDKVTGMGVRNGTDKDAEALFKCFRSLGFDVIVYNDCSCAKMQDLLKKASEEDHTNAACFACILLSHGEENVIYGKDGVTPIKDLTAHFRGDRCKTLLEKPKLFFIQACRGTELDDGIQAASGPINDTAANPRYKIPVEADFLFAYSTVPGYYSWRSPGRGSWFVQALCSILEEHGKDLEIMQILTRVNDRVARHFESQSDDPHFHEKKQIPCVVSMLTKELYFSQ
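Assay system – Uncleavable procaspase-7 mutant enzyme · Quantity – 2 µM procaspase-7 mutant as dispensed · Times – 1 h preincubation, 2 h reaction · Dosing – single nominal 8.5 µM compound dose, 0.8% DMSO final · Buffer or medium – Zinc-free 50 mM HEPES buffer, pH 7.4, with NaCl and Triton X-100 · Detection – Epi-absorbance of released pNA at 405 nm, two timepoints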
procasp3 activ: procaspase-3 (human) activation; P42574; recombinant procaspase-3 D3A, Ac-DEVD-pNA absorbance 405 nm; actives 0.11% (n = 330,000); activation, % at 8.5 µM;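 active means activation above the mean of all tested compounds plus 3 SD, cut at about 21% in these data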
Target sequence (P42574 whole entry D9A/D28A/D175A): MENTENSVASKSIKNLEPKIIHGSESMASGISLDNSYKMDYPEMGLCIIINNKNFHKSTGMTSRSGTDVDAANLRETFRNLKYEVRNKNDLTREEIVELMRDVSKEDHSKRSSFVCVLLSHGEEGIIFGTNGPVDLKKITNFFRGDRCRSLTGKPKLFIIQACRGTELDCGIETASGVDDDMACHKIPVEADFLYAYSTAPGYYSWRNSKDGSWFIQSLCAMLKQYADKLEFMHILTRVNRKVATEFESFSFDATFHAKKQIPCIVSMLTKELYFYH
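Compound: 8.5 µM single point, 0.8% DMSO / Material: Autoprocessing-dead procaspase-3 D3A mutant enzyme / Timing: 1 h preincubation plus 2 h reaction at 25 °C / Medium: Zinc-free HEPES/NaCl buffer with 0.01% Triton X-100 at pH 7.4 / Technique: 405 nm absorbance of p-nitroaniline, reads at 0 and 120 min / Repeats: one well per compound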
MsrA inh confirm: bovine MsrA inhibition, confirmed; shares compounds with MsrA inhibitor; actives 41% (n = 2,300); purified bovine MsrA, absorbance read-out; inhibition, % at 15.5 µM;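 further: coupled to thioredoxin reductase with NADPH and selenocystamine and DMSO as substrate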
Numbers stand for hits. Unless noted, no stated cut-off is given here; in the data, active means inhibition above about 4.5%; inactive means the rest.

`Cc1cc(=O)[nH]c(SCC(=O)NCc2ccc3c(c2)OCO3)n1` gave MsrA inhibitor inactive, Bfl-1 A1 inh inactive, bovine MsrA act inactive, procasp7 counter inactive and procasp3 activ inactive.
`NC(=O)N=Nc1c(O)[nH]c2ccc([N+](=O)[O-])cc12` gave MsrA inhibitor inactive, Bfl-1 A1 inh inactive, bovine MsrA act inactive, procasp7 counter inactive and procasp3 activ inactive.
Cc1ccc(S(=O)(=O)N(C)/N=C/c2ccc(N(C)C)cc2)cc1 was read as MsrA inhibitor 6.1, Bfl-1 A1 inh inactive, bovine MsrA act inactive, procasp7 counter inactive, procasp3 activ inactive and MsrA inh confirm inactive.
COc1ccc(C(C)(O)c2nc(-c3cccs3)cs2)cc1 (configuration not stated) was read as MsrA inhibitor inactive and bovine MsrA act inactive.
`CCOc1ccc(C(=O)N/N=C/c2ccc(-c3ccc(S(=O)(=O)Nc4ncccn4)cc3)o2)cc1` gave MsrA inhibitor 6.0, Bfl-1 A1 inh inactive, bovine MsrA act inactive, procasp7 counter inactive, procasp3 activ inactive and MsrA inh confirm 4.9.
Screening CC(=O)N(C)c1ccc(N=Nc2ccc3ncccc3c2)cc1 returned MsrA inhibitor 5.3, bovine MsrA act inactive and MsrA inh confirm 4.9.
CCc1c(C)c2cc(Cl)c(O)c(CN(C)C)c2oc1=O was read as MsrA inhibitor inactive, Bfl-1 A1 inh inactive, bovine MsrA act inactive, procasp7 counter inactive and procasp3 activ inactive.
Screening CC(=O)c1ccc(OCc2cn(CC(=O)c3ccc(O)cc3)nn2)c(C)c1 returned MsrA inhibitor inactive and bovine MsrA act inactive.
Screening COc1cccc(Nc2nc3cc(OC)ccc3cc2C#N)c1 returned MsrA inhibitor 17, Bfl-1 A1 inh inactive, bovine MsrA act inactive, procasp7 counter inactive, procasp3 activ inactive and MsrA inh confirm 13.
Screening NS(=O)(=O)c1ccc2nc(NC(=O)c3ccc(Br)o3)sc2c1 returned MsrA inhibitor 4.8, Bfl-1 A1 inh inactive, bovine MsrA act inactive, procasp7 counter inactive, procasp3 activ inactive and MsrA inh confirm 5.7.
For C=CCNc1cccc2c1S(=O)(=O)N[C@@H](C)CO2 the results were MsrA inhibitor inactive.
`Cc1ccc(C(=O)N/N=C\c2ccc(Br)o2)o1` gave MsrA inhibitor 6.4, Bfl-1 A1 inh inactive, bovine MsrA act inactive, procasp7 counter inactive, procasp3 activ inactive and MsrA inh confirm 6.7.
Screening O=c1cc2[nH]c3ccccc3c(=O)n2nc1-c1ccccc1 returned MsrA inhibitor 4.9, Bfl-1 A1 inh inactive, bovine MsrA act inactive, procasp7 counter inactive, procasp3 activ inactive and MsrA inh confirm inactive.
For Cc1csc2ncc(C(=O)N3CCCc4ccccc43)c(=O)n12 the results were MsrA inhibitor 4.7, bovine MsrA act inactive, procasp7 counter inactive, procasp3 activ inactive and MsrA inh confirm inactive.
Screening NN1C(=O)c2cccc3c(C(=O)O)ccc(c23)C1=O returned MsrA inhibitor inactive, Bfl-1 A1 inh inactive, bovine MsrA act inactive, procasp7 counter inactive and procasp3 activ inactive.
For COc1cccc(N/N=C(\C#N)S(=O)(=O)C(C)(C)C)c1 the results were MsrA inhibitor 4.7, Bfl-1 A1 inh inactive, bovine MsrA act inactive, procasp7 counter inactive, procasp3 activ inactive and MsrA inh confirm inactive.
Cc1ccc(/C=N\Nc2nc3ccc(Cl)cc3[nH]2)o1 was read as MsrA inhibitor 4.7, Bfl-1 A1 inh inactive, bovine MsrA act inactive, procasp7 counter inactive, procasp3 activ inactive and MsrA inh confirm inactive.
For Cc1c(C(=O)NCc2cccc(C(F)(F)F)c2)sc(=O)n1Cc1ccc(S(=O)(=O)N(C)C)cc1 the results were MsrA inhibitor inactive and bovine MsrA act inactive.
COc1cc(/C=N/N=C2/C(=O)Nc3ccccc32)ccc1O was read as MsrA inhibitor 4.9, Bfl-1 A1 inh inactive, bovine MsrA act inactive, procasp7 counter inactive, procasp3 activ inactive and MsrA inh confirm inactive.
CC(=O)c1cccc(NC(=O)/C(=C\c2ccco2)NC(=O)c2ccco2)c1 was read as MsrA inhibitor inactive, Bfl-1 A1 inh inactive, bovine MsrA act inactive, procasp7 counter inactive and procasp3 activ inactive.
COc1cc(/C=C/c2ccc3cccc([N+](=O)[O-])c3n2)ccc1OCC(=O)O was read as MsrA inhibitor 5.8, Bfl-1 A1 inh inactive, bovine MsrA act inactive, procasp7 counter inactive, procasp3 activ inactive and MsrA inh confirm inactive.
CC(C(=O)NC(C)(C)C)N1C(=O)c2cccc3cccc(c23)C1=O (configuration not stated) was read as MsrA inhibitor 4.8, Bfl-1 A1 inh inactive, bovine MsrA act inactive, procasp7 counter inactive, procasp3 activ inactive and MsrA inh confirm inactive.
For O=C1CN(C(=O)COC(=O)c2cccs2)c2ccccc2N1 the results were MsrA inhibitor inactive, bovine MsrA act inactive, procasp7 counter inactive and procasp3 activ inactive.
Screening COc1cc(/C=C/c2ccc3c([N+](=O)[O-])cccc3n2)ccc1OCC(=O)O returned MsrA inhibitor inactive, Bfl-1 A1 inh inactive, bovine MsrA act inactive, procasp7 counter inactive and procasp3 activ inactive.
`CCOC(=O)/C(C#N)=C1/C=CN(C)C(C)=N1` gave MsrA inhibitor 6.6, Bfl-1 A1 inh inactive, bovine MsrA act inactive, procasp7 counter inactive, procasp3 activ inactive and MsrA inh confirm 6.0.
For CCCn1c(N)c(N(CCOC)C(=O)CSc2cc(C)c3cccc(C)c3n2)c(=O)[nH]c1=O the results were MsrA inhibitor inactive, Bfl-1 A1 inh inactive, bovine MsrA act inactive, procasp7 counter inactive and procasp3 activ inactive.
Screening Cc1cc(/C=C(\C#N)C(=O)O)c(C)n1C1CC1 returned MsrA inhibitor inactive, Bfl-1 A1 inh inactive, bovine MsrA act inactive, procasp7 counter inactive and procasp3 activ inactive.
Screening CCOc1cc(/C=N/NC(=O)c2cccs2)cc([N+](=O)[O-])c1O returned MsrA inhibitor 8.2, bovine MsrA act inactive and MsrA inh confirm 4.9.
`Cc1cc(N2CCN(C(=O)OC(C)(C)C)C[C@H]2C)ccc1N1CCN(Cc2ccccc2)[C@@H](C)C1` gave MsrA inhibitor inactive.
For CC(C)c1nc(NCCO)c(C#N)c2c1CCCC2 the results were MsrA inhibitor 8.8, Bfl-1 A1 inh inactive, bovine MsrA act inactive, procasp7 counter inactive, procasp3 activ inactive and MsrA inh confirm 7.0.
`O=C(Nc1ccc(C(=O)O)cc1)/C(=C\c1ccco1)NC(=O)c1ccco1` gave MsrA inhibitor 4.8, Bfl-1 A1 inh inactive, bovine MsrA act inactive, procasp7 counter inactive, procasp3 activ inactive and MsrA inh confirm 4.9.
O=C(NCC(c1ccco1)N1CCCCC1)c1ccc([N+](=O)[O-])s1 (configuration not stated) was read as MsrA inhibitor 6.0, Bfl-1 A1 inh inactive, bovine MsrA act inactive, procasp7 counter inactive, procasp3 activ inactive and MsrA inh confirm inactive.
